In ChEMBL document CHEMBL1649574, “Prevalence and characterization of heterogeneous vancomycin-intermediate Staphylococcus aureus isolates from 14 cities in China” (2009):
In brackets after ≈: the same amount, converted by molar mass.

Experiments:
Assay type in all cases: functional
Staphylococcus aureus [1] = assay: Antimicrobial activity against SCCmec type III vancomycin-intermediate Staphylococcus aureus isolate 11b091 by agar dilution method
In short: (§1)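 Agar-dilution MICs were measured on a subset of 200 blood MRSA isolates from China. Agents: oxacillin, rifampin, gentamicin, levofloxacin, erythromycin, vancomycin, teicoplanin, tigecycline, ceftobiprole and linezolid. Phenotype came from the PAP-AUC ratio of each isolate to S. aureus Mu3 (VSSA <0.9; hVISA 0.9 to 1.3; VISA ≥1.3), read on BHI agar with 0 to 8.0 mg/liter vancomycin after 48 h at 35°C.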

Staphylococcus aureus [2] = assay: Antimicrobial activity against SCCmec type III vancomycin-intermediate Staphylococcus aureus isolate xa07029 by agar dilution method; in short: as §1
Staphylococcus aureus [3] = assay: Antimicrobial activity against SCCmec type III vancomycin-intermediate Staphylococcus aureus isolate bd4768 by agar dilution method; in short: as §1
Staphylococcus aureus [4] = assay: Antimicrobial activity against SCCmec type IV vancomycin-intermediate Staphylococcus aureus isolate 06b41 by agar dilution method; in short: as §1
Staphylococcus aureus [5] = assay: Antimicrobial activity against SCCmec type III vancomycin-intermediate Staphylococcus aureus isolate gs07022 by agar dilution method; in short: as §1
Staphylococcus aureus [6] = assay: Antimicrobial activity against SCCmec type III vancomycin-intermediate Staphylococcus aureus isolate 5zjsau3 by agar dilution method; in short: as §1
Staphylococcus aureus [7] = assay: Antimicrobial activity against SCCmec type III vancomycin-intermediate Staphylococcus aureus isolate zj07028 by agar dilution method; in short: as §1
Staphylococcus aureus [8] = assay: Antimicrobial activity against SCCmec type III vancomycin-intermediate Staphylococcus aureus isolate b4k6307 by agar dilution method; in short: as §1
Staphylococcus aureus [9] = assay: Antimicrobial activity against SCCmec type II vancomycin-intermediate Staphylococcus aureus isolate b2k4781 by agar dilution method; in short: as §1
Staphylococcus aureus [10] = assay: Antimicrobial activity against SCCmec type III vancomycin-intermediate Staphylococcus aureus isolate b6k1642 by agar dilution method; in short: as §1
Staphylococcus aureus [11] = assay: Antimicrobial activity against SCCmec type II vancomycin-intermediate Staphylococcus aureus isolate 07b63 by agar dilution method; in short: as §1
Staphylococcus aureus [12] = assay: Antimicrobial activity against SCCmec type III vancomycin-intermediate Staphylococcus aureus isolate 15b52 by agar dilution method; in short: as §1
Staphylococcus aureus [13] = assay: Antimicrobial activity against SCCmec type III vancomycin-intermediate Staphylococcus aureus isolate gz07030 by agar dilution method; in short: as §1
Staphylococcus aureus [14] = assay: Antimicrobial activity against SCCmec type III vancomycin-intermediate Staphylococcus aureus isolate b5k3529 by agar dilution method; in short: as §1
Staphylococcus aureus [15] = assay: Antimicrobial activity against SCCmec type III vancomycin-intermediate Staphylococcus aureus isolate b5k3578 by agar dilution method; in short: as §1
Staphylococcus aureus [16] = assay: Antimicrobial activity against SCCmec type II vancomycin-intermediate Staphylococcus aureus isolate 6zjsau7 by agar dilution method; in short: as §1
Staphylococcus aureus [17] = assay: Antimicrobial activity against SCCmec type III vancomycin-intermediate Staphylococcus aureus isolate b3k5923 by agar dilution method; in short: as §1
Staphylococcus aureus [18] = assay: Antimicrobial activity against SCCmec type II vancomycin-intermediate Staphylococcus aureus isolate 4sy32 by agar dilution method; in short: as §1
Staphylococcus aureus [19] = assay: Antimicrobial activity against SCCmec type III vancomycin-intermediate Staphylococcus aureus isolate gz06051 by agar dilution method; in short: as §1
Staphylococcus aureus [20] = assay: Antimicrobial activity against SCCmec type II vancomycin-intermediate Staphylococcus aureus isolate sh06024 by agar dilution method; in short: as §1
Staphylococcus aureus [21] = assay: Antimicrobial activity against SCCmec type III vancomycin-intermediate Staphylococcus aureus isolate gz06040 by agar dilution method; in short: as §1
Staphylococcus aureus [22] = assay: Antimicrobial activity against SCCmec type II vancomycin-intermediate Staphylococcus aureus isolate 4sy39 by agar dilution method; in short: as §1
Staphylococcus aureus [23] = assay: Antimicrobial activity against SCCmec type III vancomycin-intermediate Staphylococcus aureus isolate b2k3421 by agar dilution method; in short: as §1
Staphylococcus aureus [24] = assay: Antimicrobial activity against SCCmec type III vancomycin-intermediate Staphylococcus aureus isolate sh07043 by agar dilution method; in short: as §1
Staphylococcus aureus [25] = assay: Antimicrobial activity against SCCmec type III vancomycin-intermediate Staphylococcus aureus isolate b3k2345 by agar dilution method; in short: as §1
Staphylococcus aureus [26] = assay: Antimicrobial activity against SCCmec type III vancomycin-intermediate Staphylococcus aureus isolate b6k7974 by agar dilution method; in short: as §1
Staphylococcus aureus [27] = assay: Antimicrobial activity against SCCmec type III vancomycin-intermediate Staphylococcus aureus isolate 13b16 by agar dilution method; in short: as §1

Compound: GENTAMICIN
- MIC (Staphylococcus aureus [1]): 256 µg/mL
- MIC (Staphylococcus aureus [2]): 128 µg/mL
- MIC (Staphylococcus aureus [3]): 256 µg/mL
- MIC (Staphylococcus aureus [4]): 0.25 µg/mL
- MIC (Staphylococcus aureus [5]): 8 µg/mL
- MIC (Staphylococcus aureus [6]): > 256 µg/mL
- MIC (Staphylococcus aureus [7]): > 256 µg/mL
- MIC (Staphylococcus aureus [8]): 128 µg/mL
- MIC (Staphylococcus aureus [9]): > 256 µg/mL
- MIC (Staphylococcus aureus [10]): > 256 µg/mL
- MIC (Staphylococcus aureus [11]): 64 µg/mL
- MIC (Staphylococcus aureus [12]): 256 µg/mL
- MIC (Staphylococcus aureus [13]): > 256 µg/mL
- MIC (Staphylococcus aureus [14]): > 256 µg/mL
- MIC (Staphylococcus aureus [15]): > 256 µg/mL
- MIC (Staphylococcus aureus [16]): 256 µg/mL
- MIC (Staphylococcus aureus [17]): 128 µg/mL
- MIC (Staphylococcus aureus [18]): 64 µg/mL
- MIC (Staphylococcus aureus [19]): 128 µg/mL
- MIC (Staphylococcus aureus [20]): 256 µg/mL
- MIC (Staphylococcus aureus [21]): 256 µg/mL
- MIC (Staphylococcus aureus [22]): 64 µg/mL
- MIC (Staphylococcus aureus [23]): 128 µg/mL
- MIC (Staphylococcus aureus [24]): 128 µg/mL
- MIC (Staphylococcus aureus [25]): 128 µg/mL
- MIC (Staphylococcus aureus [26]): 256 µg/mL
- MIC (Staphylococcus aureus [27]): 256 µg/mL

Compound: Cc1onc(-c2ccccc2)c1C(=O)N[C@@H]1C(=O)N2[C@@H]1SC(C)(C)[C@@H]2C(=O)O [OXACILLIN]
- MIC (Staphylococcus aureus [1]): > 64 µg/mL
- MIC (Staphylococcus aureus [2]): > 64 µg/mL
- MIC (Staphylococcus aureus [3]): > 64 µg/mL
- MIC (Staphylococcus aureus [4]): 8 µg/mL (≈ 19.9 µM)
- MIC (Staphylococcus aureus [5]): 8 µg/mL (≈ 19.9 µM)
- MIC (Staphylococcus aureus [6]): > 64 µg/mL
- MIC (Staphylococcus aureus [7]): > 64 µg/mL
- MIC (Staphylococcus aureus [8]): > 64 µg/mL
- MIC (Staphylococcus aureus [9]): > 64 µg/mL
- MIC (Staphylococcus aureus [10]): > 64 µg/mL
- MIC (Staphylococcus aureus [11]): > 64 µg/mL
- MIC (Staphylococcus aureus [12]): > 64 µg/mL
- MIC (Staphylococcus aureus [13]): > 64 µg/mL
- MIC (Staphylococcus aureus [14]): > 64 µg/mL
- MIC (Staphylococcus aureus [15]): > 64 µg/mL
- MIC (Staphylococcus aureus [16]): > 64 µg/mL
- MIC (Staphylococcus aureus [17]): > 64 µg/mL
- MIC (Staphylococcus aureus [18]): 256 µg/mL (≈ 638 µM)
- MIC (Staphylococcus aureus [19]): > 64 µg/mL
- MIC (Staphylococcus aureus [20]): > 64 µg/mL
- MIC (Staphylococcus aureus [21]): 32 µg/mL (≈ 79.7 µM)
- MIC (Staphylococcus aureus [22]): 256 µg/mL (≈ 638 µM)
- MIC (Staphylococcus aureus [23]): > 64 µg/mL
- MIC (Staphylococcus aureus [24]): > 64 µg/mL
- MIC (Staphylococcus aureus [25]): > 64 µg/mL
- MIC (Staphylococcus aureus [26]): > 64 µg/mL
- MIC (Staphylococcus aureus [27]): > 64 µg/mL
